The test system of assay [1] is DU-145. As to the kind of experiment: Growth inhibition of human DU145 cells after 72 hrs by MTT assay. The note with it: DU-145, 72 h. It is filed as functional, cell-based. The gist of the method:
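Du145 human prostate carcinoma cells were screened by MTT cell-growth inhibition assay. IC50 values are means of three experiments.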

The subject of assay [2] is DU-145. The assay can be described thus: Induction of apoptosis in human DU145 cells at 10 uM after 72 hrs by AnnexinV conjugated 7- AAD staining by flow cytometry. It is filed as functional, cell-based. In outline:
(§1)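 Du145 cells were treated for 72 h and stained with Annexin V conjugate plus 7-AAD. Flow cytometry read PS externalization and membrane integrity, scoring cells as live (double negative), early apoptotic, or late apoptotic/necrotic (double positive). Untreated cells served as the control.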

For another assay, the system named is IMR-90. As to the kind of experiment: Antiproliferative activity against human IMR90 cells after 72 hrs by MTT assay. The note with it: IMR-90, 72 h. The class given is cell-based. (Formazan colour is commonly taken as a measure of viable cells.)
In the next assay the test system is A549. The assay can be described thus: Antiproliferative activity against human A549 cells after 72 hrs by MTT assay. It is filed as functional, cell-based. The note with it: A549, 72 h.
In the next assay the test system is HeLa. The assay can be described thus: Antiproliferative activity against human HeLa cells after 72 hrs by MTT assay. It is filed as functional, cell-based.
A further assay concerns HepG2. The assay can be described thus: Antiproliferative activity against human HepG2 cells after 72 hrs by MTT assay. Conditions: HepG2, 72 h. The class given is functional, cell-based.
The next assay has as its system HT-1080. As to the kind of experiment: Antiproliferative activity against human HT1080 cells after 72 hrs by MTT assay. It is filed as functional, cell-based. Conditions: HT-1080, 72 h.
The subject of a further assay is HT-29. As to the kind of experiment: Antiproliferative activity against human HT-29 cells after 72 hrs by MTT assay. It is filed as functional, cell-based. The note with it: HT-29, 72 h.
A further assay concerns KB. The assay can be described thus: Antiproliferative activity against human KB cells after 72 hrs by MTT assay. The class given is functional, cell-based.
Assay [3] is described as follows: Antiproliferative activity against human L78 cells after 72 hrs by MTT assay. The class given is functional, cell-based. The note with it: L78, 72 h.
The subject of a further assay is MCF7. As to the kind of experiment: Antiproliferative activity against human MCF7 cells after 72 hrs by MTT assay. The class given is functional, cell-based. Conditions: MCF7, 72 h.
Another assay relates to MOLT-4. As to the kind of experiment: Antiproliferative activity against human MOLT4 cells after 72 hrs by MTT assay. The class given is functional, cell-based. Conditions: MOLT-4, 72 h.
For another assay, the system named is OS-RC-2. The assay can be described thus: Antiproliferative activity against human OS-RC2 cells after 72 hrs by MTT assay. It is filed as functional, cell-based. Conditions: OS-RC-2, 72 h.
The subject of another assay is SGC-7901. As to the kind of experiment: Antiproliferative activity against human SGC7901 cells after 72 hrs by MTT assay. It is filed as functional, cell-based. Conditions: SGC-7901, 72 h.
The next assay deals with U-251. The assay can be described thus: Antiproliferative activity against human U251 cells after 72 hrs by MTT assay. It is filed as functional, cell-based. Conditions: U-251, 72 h.
Assay [4] deals with DU-145. As to the kind of experiment: Induction of apoptosis in human DU145 cells at 5 uM after 72 hrs by AnnexinV conjugated 7- AAD staining by flow cytometry. The class given is functional, cell-based. In outline: as §1
The subject of assay [5] is DU-145. The assay can be described thus: Induction of apoptosis in human DU145 cells assessed as caspase-9 activation at 1 to 10 uM after 24 hrs by Western blot analysis. It is filed as functional, cell-based. In outline: (§2)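 Du145 lysates from dose-ranging treatment were analysed by Western blot for activation of caspase 9 and caspase 3.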
Background: Immunoblotting shows a protein as a band on a membrane.

Assay [6] concerns DU-145. As to the kind of experiment: Induction of apoptosis in human DU145 cells assessed as caspase-3 activation at 1 to 10 uM after 24 hrs by Western blot analysis. It is filed as functional, cell-based. The gist of the method:
as §2

Assay [7] has as its system DU-145. The assay can be described thus: Induction of chromatin condensation in human DU145 cells at 20 uM by Hoechst 33342 staining by fluorescent microscopy. The class given is functional, cell-based. In outline: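 Du145 cells were exposed for 24 h, with 0.2% DMSO as the vehicle control. Nuclei were stained with Hoechst 33342 and viewed by fluorescence microscopy at 100× for chromatin condensation and nuclear shrinkage.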

Assay [8] has as its system DU-145. The assay can be described thus: Induction of apoptosis in human DU145 cells at 10 uM assessed as live cell level after 72 hrs by AnnexinV conjugated 7- AAD staining by flow cytometry. The class given is functional. The gist of the method:
as §1

The subject of assay [9] is DU-145. As to the kind of experiment: Induction of apoptosis in human DU145 cells at 10 uM assessed as early apoptosis level after 72 hrs by AnnexinV conjugated 7- AAD staining by flow cytometry. It is filed as functional. The gist of the method:
as §1
On the technique in general: A flow cytometer gives signals particle by particle.

Assay [10] concerns DU-145. As to the kind of experiment: Induction of apoptosis in human DU145 cells at 10 uM assessed as dead cell level after 72 hrs by AnnexinV conjugated 7- AAD staining by flow cytometry. The class given is functional. The gist of the method:
(§3)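 Du145 human prostate carcinoma cells exposed to compound for 72 h, then stained with Annexin V and 7-AAD and analysed by flow cytometry. Annexin V detects phosphatidylserine externalised to the outer membrane leaflet, and 7-AAD enters only membrane-compromised cells. Dead cells were those positive for both stains. Untreated cells served as control.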

Assay [11] deals with DU-145. The assay can be described thus: Induction of apoptosis in human DU145 cells at 5 uM assessed as live cell level after 72 hrs by AnnexinV conjugated 7- AAD staining by flow cytometry. The class given is functional. In outline: as §1
The test system of assay [12] is DU-145. As to the kind of experiment: Induction of apoptosis in human DU145 cells at 5 uM assessed as early apoptosis level after 72 hrs by AnnexinV conjugated 7- AAD staining by flow cytometry. It is filed as functional. The gist of the method:
as §1

Assay [13] deals with DU-145. The assay can be described thus: Induction of apoptosis in human DU145 cells at 5 uM assessed as late apoptosis/ necrotic cells level after 72 hrs by AnnexinV conjugated 7- AAD staining by flow cytometry. It is filed as functional. In outline: as §1
Assay [14] has as its system DU-145. As to the kind of experiment: Induction of apoptosis in human DU145 cells at 5 uM assessed as dead cell level after 72 hrs by AnnexinV conjugated 7- AAD staining by flow cytometry. The class given is functional. In outline: as §3
Assay [15] has as its system DU-145. The assay can be described thus: Induction of apoptosis in human DU145 cells at 10 uM assessed as late apoptosis/ necrotic cells level after 72 hrs by AnnexinV conjugated 7- AAD staining by flow cytometry. The class given is functional. The gist of the method: as §1

Active and inactive are the calls of the source. The calls are words filed in the database; no cut-off is given here.

As a reminder, the IC50 is the concentration at which inhibition is half-maximal.

As for `O=C1C=C(N2CCN(c3ccccc3)CC2)C(=O)c2c(O)cccc21`, the IC50 is 2.8 µM with DU-145 [1]; over 50 µM with IMR-90; 4.2 µM in the assay with A549; 6.9 µM with HeLa; 5.4 µM in the assay with HepG2; 8.2 µM with HT-1080. Besides, the IC50 with HT-29 is 2.9 µM; with KB it was 7 µM; in assay [3], 3.6 µM; with MCF7 it was 5.2 µM; in the assay on MOLT-4, over 50 µM; in the assay on OS-RC-2 it was 1.5 µM. Also, the results for the IC50 in the assay on SGC-7901 and in the assay on U-251 were 3.7 µM and 6.1 µM, respectively. In addition, the outcome in the assay on DU-145 [2], in the assay on DU-145 [4] and in the assay with DU-145 [7] was Active. In addition, the Activity entry with DU-145 [5] is “Dose-dependent effect”; with DU-145 [6], “Dose-dependent effect”; in the assay on DU-145 [8], 2.8%; in the assay on DU-145 [9] it was 37.6%; in the assay on DU-145 [10] it was 58%.
With `Cc1ccccc1N1CCN(C2=CC(=O)c3cccc(O)c3C2=O)CC1`, the IC50 is 2.3 µM with DU-145 [1]; over 50 µM with IMR-90; 5.3 µM in the assay with A549; 7.2 µM in the assay on HeLa; 10.3 µM in the assay on HepG2; 11 µM in the assay on HT-1080. For the same compound, the IC50 in the assay on HT-29 was 2.8 µM; in the assay on KB, 6.6 µM; in assay [3], 15.1 µM; in the assay on MCF7, 9.7 µM; with MOLT-4, over 50 µM; with OS-RC-2, 4.4 µM. Also, the IC50 with SGC-7901 was determined as 5.3 µM; in the assay with U-251, 10.2 µM. The Activity is recorded as 69.54% with DU-145 [11]; 3.89% with DU-145 [12]; 15.49% with DU-145 [13]; 11.08% with DU-145 [14]; 18.75% with DU-145 [8]; 18.28% in the assay with DU-145 [9]. Further, the Activity in the assay with DU-145 [15] was 59.33%; in the assay on DU-145 [10] it was 3.64%.
Take `COc1ccccc1N1CCN(C2=CC(=O)c3cccc(O)c3C2=O)CC1`: the IC50 in the assay with DU-145 [1] is 1.8 µM; in the assay with IMR-90 it was over 50 µM; in the assay with A549 it was 3.6 µM; with HeLa, 6.5 µM; with HepG2 it was 3.9 µM; in the assay with HT-1080 it was 5.1 µM. Moreover, the IC50 with HT-29 is 2.8 µM; with KB, 2.8 µM; in assay [3] it was 4.6 µM; in the assay with MCF7 it was 5.6 µM; in the assay with MOLT-4, 25.8 µM; with OS-RC-2, 1.9 µM. Further, the IC50 came to 6.8 µM in the assay on SGC-7901 and 4.4 µM in the assay with U-251. Moreover, the Activity is recorded as 46.26% in the assay with DU-145 [11]; 5.88% with DU-145 [12]; 42.79% in the assay with DU-145 [13]; 5.08% in the assay on DU-145 [14]; 23.55% with DU-145 [8]; 10.13% with DU-145 [9]. The Activity in the assay with DU-145 [15] is reported as 62.93%; with DU-145 [10] it was 3.4%.
In the case of `O=C1C=C(N2CCN(c3ccccc3)CC2)C(=O)c2c(O)ccc(O)c21`, the IC50 is 1.3 µM in the assay on DU-145 [1]; over 50 µM with IMR-90; 1.7 µM with A549; 2.1 µM in the assay with HeLa; 5.4 µM in the assay on HepG2; 2.8 µM in the assay on HT-1080. For the same compound, the IC50 in the assay with HT-29 is 2.6 µM; with KB, 1.4 µM; in assay [3], 1.9 µM; in the assay on MCF7 it was 3 µM; in the assay on MOLT-4, over 50 µM; with OS-RC-2, 1.5 µM. Moreover, the IC50 in the assay on SGC-7901 is 2.5 µM; in the assay with U-251, 6.1 µM. The Activity amounted to 7.48% in the assay with DU-145 [11]; 19.8% in the assay with DU-145 [12]; 71.34% with DU-145 [13]; 1.39% in the assay on DU-145 [14]; 0.95% with DU-145 [8]; 13.77% with DU-145 [9]. Moreover, the figures for the Activity in the assay on DU-145 [15] and in the assay with DU-145 [10] were 84.76% and 0.53%, respectively.

For the origin of these results see ChEMBL document CHEMBL1782036, “Atovaquone derivatives as potent cytotoxic and apoptosis inducing agents” (Bioorg Med Chem Lett, 2009).
